One data set concerns Cynomolgus monkey. Briefly: Toxicity in cynomolgus monkey at 1.25 ug administered as systemic dose. Set-up: species or system Macaca fascicularis. The settings on record: in vivo.
The nature of data set [1]: Drug level in New Zealand white rabbit ipsialateral eye vitreous humor at 2 mg/ml, administered via ivt injection at early time point measured up to 100 hrs by LC-MS/MS analysis. The settings on record: ipsilateral eye vitreous humor, topical or ocular, read-out: Drug uptake. The data set is classed as ADME, tissue-based, Oryctolagus cuniculus. In a few lines: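 Male New Zealand White rabbits (10 weeks old, ~2 kg) received one 50 μL intravitreal injection per eye of peptide at 2 mg/mL in 50 mM sodium phosphate, pH 7.2. Animals were sacrificed at 15 min, 1, 4, 8, 24, 48 and 96 h (3 per time point). Whole vitreous was homogenized, clarified, 0.2 μm filtered and assayed by LC-MS/MS, with a lower limit of detection of 1 ng/mL in vitreous.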

Another data set addresses Plasma kallikrein (Rattus norvegicus, UniProt P14272). As to the kind of experiment: Inhibition of recombinant Sprague-Dawley rat plasma kallikrein using fluorogenic H-Pro-Phe-Arg-AMC peptide as substrate preincubated for 15 mins followed by substrate addition measured by fluorescence-based assay. The conditions noted are these: read-out: Ki(app).
Data set [2] has as its system Rattus norvegicus. As to the kind of experiment: Antiinflammatory activity in Sprague-Dawley rat assessed as inhibition carrageenan-induced paw edema at 30 mg/kg, ip pretreated for 15 mins followed by carrageenan challenge measured at 2 hrs post carrageenan challenge. The data set is classed as functional. In a few lines: (§1)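 Male Sprague-Dawley rats received peptide IP (30, 10 or 3 mg/kg), or indomethacin IP at 5 mg/kg, 15 min before subplantar carrageenan. Paw volume was followed over time against a vehicle group.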
A general note: Carrageenan injected into the paw causes an acute inflammation.

For data set [3], the system named is Rattus norvegicus. Briefly: Antiinflammatory activity in Sprague-Dawley rat assessed as inhibition carrageenan-induced paw edema at 30 mg/kg, ip pretreated for 15 mins followed by carrageenan challenge measured at 6 hrs post carrageenan challenge. The data set is classed as functional. In a few lines:
as §1

The nature of data set [4]: Aqueous solubility of the compound in buffer. The data set is classed as physicochemical.

Structures are written as SMILES.

Chain of Plasma kallikrein (P14272 20-390 limits assumed): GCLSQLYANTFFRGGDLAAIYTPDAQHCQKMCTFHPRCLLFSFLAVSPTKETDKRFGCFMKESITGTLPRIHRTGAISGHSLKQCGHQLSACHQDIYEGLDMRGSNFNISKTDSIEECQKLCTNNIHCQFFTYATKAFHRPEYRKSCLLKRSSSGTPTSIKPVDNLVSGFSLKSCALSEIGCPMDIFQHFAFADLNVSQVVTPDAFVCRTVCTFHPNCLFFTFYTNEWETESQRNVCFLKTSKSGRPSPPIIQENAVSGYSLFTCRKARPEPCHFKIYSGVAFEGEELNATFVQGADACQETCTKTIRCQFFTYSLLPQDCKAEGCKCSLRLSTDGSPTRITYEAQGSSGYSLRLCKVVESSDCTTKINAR
Chain of Plasma kallikrein (P14272 391-638 limits assumed): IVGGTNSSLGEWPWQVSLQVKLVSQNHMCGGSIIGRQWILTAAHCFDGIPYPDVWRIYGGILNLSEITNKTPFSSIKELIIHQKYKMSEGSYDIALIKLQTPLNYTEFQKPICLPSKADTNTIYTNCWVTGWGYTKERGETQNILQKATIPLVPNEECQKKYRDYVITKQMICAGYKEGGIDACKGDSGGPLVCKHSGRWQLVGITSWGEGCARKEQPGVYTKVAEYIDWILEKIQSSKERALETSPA

In the case of `CC(=O)N[C@H]1CSCc2cc3cc(c2)CSC[C@H](NC(=O)[C@H](CCCCNC(=N)N)NC(=O)[C@H](Cc2ccc(O)cc2)NC(=O)[C@@H]2CCN2C(=O)[C@H](Cc2ccccc2)NC(=O)[C@H](CO)NC1=O)C(=O)N[C@@H](C)CN[C@@H](Cc1cnc[nH]1)C(=O)N[C@@H](CCC(N)=O)C(=O)N[C@@H](CC(=O)O)C(=O)N[C@@H](CC(C)C)C(=O)N[C@H](C(=O)O)CSC3`, the Activity entry with Cynomolgus monkey was “Non-Toxic”. Also, the concentration at 100 h in data set [1] amounted to 45 µM.

On to `CC[C@H](C)[C@@H]1NC(=O)[C@H](CC(=O)O)NC(=O)[C@@H]2CCCN2C(=O)[C@H](Cc2ccc(O)cc2)NC(=O)[C@H](Cc2ccc(O)cc2)NC(=O)[C@H](C(C)C)NC(=O)[C@@H]2CSCc3cc(cc(c3)CSC[C@@H](C(=O)N[C@@H](C)C(=O)N(C)CC(=O)N(C)CC(=O)N(C)CC(=O)N[C@H](CCCNC(=N)N)C(=O)N[C@H](CCCNC(=N)N)C(=O)O)NC1=O)CSC[C@H](NC(C)=O)C(=O)N[C@@H](CO)C(=O)N[C@@H](Cc1ccccc1)C(=O)N1CCC1C(=O)N[C@@H](Cc1ccc(O)cc1)C(=O)N[C@@H](CCCCNC(=N)N)C(=O)N2` (stereo partly specified), for which the Ki at Plasma kallikrein was 5.5 nM.

Consider `CC(=O)N[C@H]1CSCc2cc3cc(c2)CSC[C@H](C(=O)N[C@@H](C)C(=O)N(C)CC(=O)N(C)CC(=O)N(C)CC(=O)N[C@H](CCCNC(=N)N)C(=O)N[C@H](CCCNC(=N)N)C(=O)O)NC(=O)[C@H](CC(C)C)NC(=O)[C@@H]2CCCN2C(=O)[C@H](C)NC(=O)[C@H](CC(=O)O)NC(=O)[C@H](Cc2c[nH]c4ccccc24)NC(=O)[C@@H]2CCCN2C(=O)[C@H](CSC3)NC(=O)[C@H](Cc2c[nH]c3ccccc23)NC(=O)[C@@H]2CCCN2C(=O)[C@H](CC(N)=O)NC(=O)[C@H](Cc2c[nH]c3ccccc23)NC(=O)[C@H]([C@@H](C)O)NC(=O)[C@H](CC(N)=O)NC1=O`, for which the inhibition in vivo (in general, the percentage by which the read-out fell short of the control) at 30 mg/kg in the data set on Rattus norvegicus [2] stood at 59%; in the data set with Rattus norvegicus [3] it was 64%. The solubility result in data set [4] is on record as “Soluble”.

For the origin of these results see ChEMBL document CHEMBL4033799, “Stable and Long-Lasting, Novel Bicyclic Peptide Plasma Kallikrein Inhibitors for the Treatment of Diabetic Macular Edema” (J Med Chem, 2018).
